Screening results: PubChem BioAssay, The Scripps Research Institute Molecular Screening Center
This is a sample that favours compounds with a hit; in the whole collection about 2% have one here.
MBD2 DNA inh: inhibitors of MBD2 binding to methylated DNA, primary screen, biochemical, TR-FRET, DNA-binding domain, human; Methyl-CpG-binding domain protein 2 (Homo sapiens), Q9UBB5; MBD2 binding to methylated oligonucleotide; inhibition, % at 4.4 µM; 370,000 compounds, 0.31% hits; in the data active means inhibition above about 13%
ARFGAP1 inhibitor: inhibitors of rat ARFGAP1 GAP activity, primary screen, biochemical, fluorescence polarization, GDP tracer. ADP-ribosylation factor GTPase-activating protein 1 (Rattus norvegicus), Q62848. Arfgap1-stimulated ARF1 GTP hydrolysis, GDP FP detection. inhibition, % at 16.5 µM. 360,000 compounds, 0.26% hits. AID 651572, 2012;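 active means inhibition above a per-plate limit, mean inhibition of low control wells plus 3 SD, cut at about 25% in these data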
Target sequence (Q62848 1-136 limits assumed): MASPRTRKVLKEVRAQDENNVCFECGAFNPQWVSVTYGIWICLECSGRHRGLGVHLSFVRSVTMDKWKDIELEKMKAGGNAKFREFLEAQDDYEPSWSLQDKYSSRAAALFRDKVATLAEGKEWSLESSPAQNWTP
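Repeats: one replicate per compound; assay system: rat Arfgap1 catalytic domain, aa 1-136; times: enzyme reaction 120 min at 25 °C after 20 min preincubation; detection: FP of antibody-bound GDP Alexa 633 tracer, ex 620/em 688 nm; benchmarks: high control wells lacking Arfgap1, low control full reaction with DMSO; reagent: human ARF1(Δ1-17)-GTP substrate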
ASAP1 inh: inhibitors of human ASAP1 ArfGAP activity, primary screen, biochemical, fluorescence polarization | Arf-GAP with SH3 domain, ANK repeat and PH domain-containing protein 1 (Homo sapiens), … | ASAP1-stimulated ARF1 GTP hydrolysis, GDP FP detection | inhibition, % at 16.5 µM | 360,000 compounds, 0.19% hits | AID 624377, 2012; in the data active means inhibition above about 25%
Target sequence (Q9ULH1 325-724 limits assumed): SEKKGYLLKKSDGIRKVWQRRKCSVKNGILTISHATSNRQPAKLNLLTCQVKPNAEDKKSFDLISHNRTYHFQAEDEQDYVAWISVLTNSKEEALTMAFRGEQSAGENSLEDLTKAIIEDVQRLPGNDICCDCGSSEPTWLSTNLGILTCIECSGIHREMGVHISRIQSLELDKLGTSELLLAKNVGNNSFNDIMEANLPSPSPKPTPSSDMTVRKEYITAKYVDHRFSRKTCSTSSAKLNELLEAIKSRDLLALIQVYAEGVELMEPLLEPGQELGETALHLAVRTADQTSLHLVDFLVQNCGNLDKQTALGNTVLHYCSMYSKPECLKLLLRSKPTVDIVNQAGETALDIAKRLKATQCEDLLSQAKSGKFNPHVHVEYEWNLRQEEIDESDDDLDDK
UHRF1 binding: UHRF1 methylated DNA binding inhibitors, primary screen, counter-screen for MBD2 inhibitor project, biochemical, TR-FRET, human UHRF1, single concentration; E3 ubiquitin-protein ligase UHRF1 (Homo sapiens), Q96T88; UHRF1 binding to methylated oligo; inhibition, % at 4.4 µM; 370,000 compounds, 0.75% hits; in the data active means inhibition above about 21%;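 further: UHRF1 SRA domain binding a hemimethylated CpG hairpin DNA probe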
LEDGF integ inh: blockers of LEDGF/p75-dependent integrase strand transfer – biochemical, TR-FRET, high throughput, primary screen | 370,000 compounds, 0.64% hits | HIV-1 integrase (with human LEDGF/p75) | AID 743269, 2014 | inhibition, % at 3.7 µM | TR-FRET IN-LEDGF/p75 DNA integration, Eu/Cy5;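 active means inhibition above the screen-wide mean plus 3 SD, cut at about 13% in these data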;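 further: signal is the Cy5 over europium emission ratio at 671 and 618 nm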
TCR CD3 inh: inhibitors of human TCR-CD3 interaction, primary screen, biochemical, fluorescence, TAMRA-labeled TCR probe. 360,000 compounds, 0.37% hits. T-cell receptor (TCR). inhibition, % at 9.4 µM;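 further: recombinant mutant TCR 2C K166C tagged with TAMRA read by polarization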
BSA TAMRA ctr: compounds interfering with TAMRA-BSA probe, counter-screen for TCR-CD3 interaction inhibitor project, biochemical, fluorescence, TAMRA-labeled BSA; shares compounds with TCR CD3 inh; TAMRA-labeled BSA probe fluorescence counterscreen; inhibition, % at 9.4 µM; 1,200 compounds, 10% hits; in the data active means inhibition above about 23%
TCR-CD3 inh conf: TCR-CD3 interaction inhibitors, retest, confirmation, biochemical, fluorescence, TAMRA-labeled TCR probe. shares compounds with TCR CD3 inh. TAMRA-labeled TCR probe fluorescence binding assay. inhibition, % at 9.4 µM. 1,200 compounds, 48% hits. AID 652036, 2013
Of the large screens only hits and unclear results are named; the others gave an inactive call (follow-up assays come after a bar, where shown). Unless noted, no stated cut-off is given here; in the data, active means inhibition above about 19%; inactive means the rest.

Cc1cccc2sc(N(CCCN(C)C)C(=O)c3sc4ccccc4c3Cl)nc12	none
C[C@H]1c2cccc(O)c2C(O)=C2C(=O)C3(O)C(O)=C(C(N)=O)C(=O)[C@@H](N(C)C)[C@@H]3[C@@H](O)[C@@H]21 (stereo not given in full)	none
CC1CCCC(NC(=O)CN2C(=O)NC(c3ccccc3)(c3ccccc3)C2=O)C1C (stereo not given)	none
O=C1CCC/C1=C/Nc1ccc(Cl)cc1	none
CC(C)C(=O)Nc1ccc(C(=O)NNC(=S)NC(=O)c2ccco2)cc1	TCR CD3 inh 33 | BSA TAMRA ctr inactive | TCR-CD3 inh conf 36
O=C(Cn1c(=O)oc2cc(S(=O)(=O)N3CCCC3)ccc21)N1CCN(C2CCCCC2)CC1	none
Cc1ccc(NC(=O)CS(=O)CC(=O)Nc2ccccc2-c2ccc(C)o2)cc1 (stereo not given)	TCR CD3 inh 85.9 | BSA TAMRA ctr inactive | TCR-CD3 inh conf inactive
O=C(NNC(=O)c1ccc(O)cc1O)c1ccc(-c2ccccc2)cc1	TCR CD3 inh 28 | BSA TAMRA ctr inactive | TCR-CD3 inh conf 22
C=CCn1c(=NC(=O)c2ccc(S(=O)(=O)N3CCc4ccccc4C3)cc2)sc2cc(S(N)(=O)=O)ccc21	TCR CD3 inh 31 | BSA TAMRA ctr inactive | TCR-CD3 inh conf 31
CCC(C)(C)NC(=O)C(c1ccc(OC)cc1)N(C(=O)CCC(=O)Nc1cc(C)on1)c1ccc(OC)c(OC)c1 (stereo not given)	none
COc1ccc(C2Nc3cccc(O)c3C(=O)N2Cc2ccccc2)cc1COc1ccc(NC(C)=O)cc1 (stereo not given)	none
CCOc1ccc(S(=O)(=O)Nc2cccc(C(=O)N(C)CC(=O)Nc3cccc(OC)c3)c2)cc1	none
CCOC(=O)C(C(=O)OCC)c1cc(Br)c2noc3c2c1C(=O)c1ccccc1-3	none
O=c1c2ccccc2c(C=Nc2ccccc2O)c(O)n1-c1nccs1	TCR CD3 inh 61.5 | BSA TAMRA ctr inactive | TCR-CD3 inh conf 49.7
CC1CCC(NC(=O)C(NS(=O)(=O)c2ccc(Br)cc2)C(C)C)CC1 (stereo not given)	none
Cc1ccc2nc(-c3ccc(Cl)cc3)c(Cc3cccc(Cl)c3)n2c1	none
CCN1CCN(C(=O)Cn2ncc3c([nH]c4ccccc43)c2=O)CC1	none
C[C@H](CO)N1C[C@H](C)[C@@H](CN(C)S(=O)(=O)c2ccccc2)Oc2ccc(NC(=O)Nc3ccc(C(F)(F)F)cc3)cc2C1=O	TCR CD3 inh 28 | BSA TAMRA ctr inactive | TCR-CD3 inh conf inactive
COc1ccc(-c2cnnc(N/N=C/c3ccc(O)c(O)c3)n2)cc1	TCR CD3 inh 49.4 | BSA TAMRA ctr inactive | TCR-CD3 inh conf 44.3
CC(C)C(OC(=O)c1cc2c(s1)CCCCC2)C(=O)NC(N)=O (stereo not given)	none
COc1ccc(S(=O)(=O)N2CCN(CC(=O)c3ccc(O)c(O)c3)CC2)cc1	LEDGF integ inh 61, TCR CD3 inh 25 | BSA TAMRA ctr inactive | TCR-CD3 inh conf inactive
O=C1c2ccc3c4c(ccc(c24)C(=O)N1CCCCO)C(=O)N(CCCCO)C3=O	TCR CD3 inh 34 | BSA TAMRA ctr 40 | TCR-CD3 inh conf 25
CC1(C(=O)NS(=O)(=O)C2CC2)CCN(C(=O)c2ccc3ccccc3n2)C1 (stereo not given)	none
O=C(Nc1cccc(S(=O)(=O)N2CCOCC2)c1)C1CCN(S(=O)(=O)c2ccccc2)CC1	none
Cc1ccc2c(c1)-c1c(cnn1CC(=O)NCCc1cccc(F)c1)CO2	none (no result: ARFGAP1 inhibitor, ASAP1 inh, TCR CD3 inh)
COC(=O)C1CN(C2CCCC2)CCS(=O)(=O)N1Cc1ccccc1 (stereo not given)	none (no result: ARFGAP1 inhibitor, ASAP1 inh, TCR CD3 inh)
OCc1nc2ccccc2n1CCc1ccccc1	TCR CD3 inh 23 | BSA TAMRA ctr inactive | TCR-CD3 inh conf inactive
CCN(CC)S(=O)(=O)c1cccc(C(=O)N/N=C(\C)c2ccc(O)cc2O)c1	TCR CD3 inh 41 | BSA TAMRA ctr inactive | TCR-CD3 inh conf 44
NC(=O)[C@@H]1CC2(CC(c3cccc(NC(=O)CC(c4ccccc4)c4ccccc4)c3)=NO2)CN1C(=O)c1ccc(Cl)cc1 (stereo not given in full)	TCR CD3 inh 34.6 | BSA TAMRA ctr inactive | TCR-CD3 inh conf 19.7
COc1ccc(C(=O)NNC(=O)c2ccc3ccccc3c2O)cc1	TCR CD3 inh 38 | BSA TAMRA ctr inactive | TCR-CD3 inh conf 38
COc1ccc(C(=O)NNC(=O)COc2ccc(Cl)cc2)c(OC)c1	TCR CD3 inh 25 | BSA TAMRA ctr inactive | TCR-CD3 inh conf 24
Cc1nn(C)c(C)c1N1C(=O)c2cccc3c(N)ccc(c23)C1=O	TCR CD3 inh 49 | BSA TAMRA ctr 57 | TCR-CD3 inh conf 47
Cc1cc(C(C)(C)C)cc(C)c1CCNC(=O)c1ccc[n+]([O-])c1	none
COC(=O)c1ccc2c(c1)SC1=C(CCCC1=O)N2	TCR CD3 inh 36.9 | BSA TAMRA ctr 76.3 | TCR-CD3 inh conf 57.4
CCOc1ccc(C(=O)NCC(=O)Nc2ccc3c(c2)OCO3)cc1OCC	none
Nc1ccc(N=Nc2ccccc2O)c(N)c1	TCR CD3 inh 21 | BSA TAMRA ctr inactive | TCR-CD3 inh conf inactive
COc1cccc(OCC(=O)NNC(=O)c2ccc3ccccc3c2O)c1	TCR CD3 inh 44 | BSA TAMRA ctr inactive | TCR-CD3 inh conf 39
CN(C)C(CNC(=O)c1ccc(C(F)(F)F)cc1)c1ccco1 (stereo not given)	none
COc1ccc2cc(CCNS(=O)(=O)c3c(C)cc(C)cc3C)c(=O)[nH]c2c1	none
CCCS(=O)(=O)N1CCCC(C(=O)NCCCN(Cc2ccccc2)C(C)C)C1 (stereo not given)	TCR CD3 inh 65.1 | BSA TAMRA ctr inactive | TCR-CD3 inh conf inactive
